{"source": "ChEMBL document CHEMBL1145100", "about": "“Structure-activity relationship of imidazo[1,2-a]pyridines as ligands for detecting beta-amyloid plaques in the brain” (J Med Chem, 2003)", "key": {"Mus musculus [1]": {"tested_on": "Mus musculus", "experiment": "Biodistribution of radioactivity in normal mice blood after 6 hours of intravenous injection of [125I]-16(IMPY)", "type": "ADME, organism-based", "settings": "in vivo", "outline": "(§1)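 Male ICR mice (2-3 months old, 20-30 g) under ether anesthesia; 0.15 mL of 0.1% bovine serum albumin solution containing the iodine-125 tracer injected into the tail vein. Mice killed by cardiac excision at set times. Organs removed, weighed and gamma-counted. Percent dose per organ derived against diluted aliquots of the injectate.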"}, "Mus musculus [2]": {"tested_on": "Mus musculus", "experiment": "Biodistribution of radioactivity in normal mice (ICR) brain after 2 hours of intravenous injection of [125I]-16(IMPY)", "type": "ADME, organism-based", "settings": "in vivo", "outline": "(§2)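 Male ICR mice, 2-3 months old, 20-30 g, under ether anesthesia, given 0.15 mL of 0.1% bovine serum albumin solution containing the [125I] tracer into the tail vein. Killed by cardiac excision at set times after injection. Organs removed and weighed, then gamma-counted. % dose per organ computed against diluted aliquots of the injected material.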"}, "Mus musculus [3]": {"tested_on": "Mus musculus", "experiment": "Biodistribution of radioactivity in normal mice (ICR) skin after 24 hours of intravenous injection of [125I]-16(IMPY)", "type": "ADME, organism-based, Zone of skin", "settings": "in vivo", "outline": "as §2"}, "Mus musculus [4]": {"tested_on": "Mus musculus", "experiment": "Biodistribution of radioactivity in normal mice (ICR) brain after 6 hours of intravenous injection of [125I]-16(IMPY)", "type": "ADME, organism-based", "settings": "in vivo", "outline": "as §2"}, "Mus musculus [5]": {"tested_on": "Mus musculus", "experiment": "Biodistribution of radioactivity in normal mice (ICR) skin after 2 minutes of intravenous injection of [125I]-16(IMPY)", "type": "ADME, organism-based, Zone of skin", "settings": "in vivo", "outline": "as §2"}, "Mus musculus [6]": {"tested_on": "Mus musculus", "experiment": "Biodistribution of radioactivity in normal mice (ICR) spleen after 6 hours of intravenous injection of [125I]-16(IMPY)", "type": "ADME, organism-based", "settings": "in vivo", "outline": "as §2"}, "Mus musculus [7]": {"tested_on": "Mus musculus", "experiment": "Biodistribution of radioactivity in normal mice blood after 2 hours of intravenous injection of [125I]-16(IMPY)", "type": "ADME, organism-based", "settings": "in vivo", "outline": "as §2"}, "Mus musculus [8]": {"tested_on": "Mus musculus", "experiment": "Biodistribution of radioactivity in normal mice (ICR) brain after 1 hour of intravenous injection of [125I]-16(IMPY)", "type": "ADME, organism-based", "settings": "in vivo", "outline": "as §2"}, "Mus musculus [9]": {"tested_on": "Mus musculus", "experiment": "Biodistribution of radioactivity in normal mice (ICR) lung after 24 hours of intravenous injection of [125I]-16(IMPY)", "type": "ADME, organism-based", "settings": "in vivo", "outline": "as §2"}, "Mus musculus [10]": {"tested_on": "Mus musculus", "experiment": "Biodistribution of radioactivity in normal mice (ICR) liver after 2 hours of intravenous injection of [125I]-16(IMPY)", "type": "ADME, organism-based", "settings": "in vivo", "outline": "as §2"}, "Mus musculus [11]": {"tested_on": "Mus musculus", "experiment": "Biodistribution of radioactivity in normal mice (ICR) lung after 30 minutes of intravenous injection of [125I]-16(IMPY)", "type": "ADME, organism-based", "settings": "in vivo, 0.5 h", "outline": "as §2"}, "Mus musculus [12]": {"tested_on": "Mus musculus", "experiment": "Biodistribution of radioactivity in normal mice (ICR) kidney after 1 hour of intravenous injection of [125I]-16(IMPY)", "type": "ADME, organism-based", "settings": "in vivo", "outline": "as §2"}, "Mus musculus [13]": {"tested_on": "Mus musculus", "experiment": "Biodistribution of radioactivity in normal mice (ICR) skin after 1 hour of intravenous injection of [125I]-16(IMPY)", "type": "ADME, organism-based, Zone of skin", "settings": "in vivo", "outline": "as §2"}, "Mus musculus [14]": {"tested_on": "Mus musculus", "experiment": "Biodistribution of radioactivity in normal mice (ICR) heart after 30 minutes of intravenous injection of [125I]-16(IMPY)", "type": "ADME, organism-based", "settings": "in vivo, 0.5 h", "outline": "as §2"}, "Mus musculus [15]": {"tested_on": "Mus musculus", "experiment": "Biodistribution of radioactivity in normal mice (ICR) skin after 30 minutes of intravenous injection of [125I]-16(IMPY)", "type": "ADME, organism-based, Zone of skin", "settings": "in vivo, 0.5 h", "outline": "as §2"}, "Mus musculus [16]": {"tested_on": "Mus musculus", "experiment": "Biodistribution of radioactivity in normal mice (ICR) spleen after 1 hour of intravenous injection of [125I]-16(IMPY)", "type": "ADME, organism-based", "settings": "in vivo", "outline": "as §2"}, "Mus musculus [17]": {"tested_on": "Mus musculus", "experiment": "Biodistribution of radioactivity in normal mice (ICR) heart after 1 hour of intravenous injection of [125I]-16(IMPY)", "type": "ADME, organism-based", "settings": "in vivo", "outline": "as §2"}, "Mus musculus [18]": {"tested_on": "Mus musculus", "experiment": "Biodistribution of radioactivity in normal mice (ICR) brain after 2 minutes of intravenous injection of [125I]-16(IMPY)", "type": "ADME, organism-based", "settings": "in vivo", "outline": "as §2"}, "Mus musculus [19]": {"tested_on": "Mus musculus", "experiment": "Biodistribution of radioactivity in normal mice (ICR) liver after 1 hour of intravenous injection of [125I]-16(IMPY)", "type": "ADME, organism-based", "settings": "in vivo", "outline": "as §2"}, "Mus musculus [20]": {"tested_on": "Mus musculus", "experiment": "Biodistribution of radioactivity in normal mice (ICR) spleen after 2 minutes of intravenous injection of [125I]-16(IMPY)", "type": "ADME, organism-based", "settings": "in vivo", "outline": "as §2"}, "Mus musculus [21]": {"tested_on": "Mus musculus", "experiment": "Biodistribution of radioactivity in normal mice (ICR) spleen after 30 minutes of intravenous injection of [125I]-16(IMPY)", "type": "ADME, organism-based", "settings": "in vivo, 0.5 h", "outline": "as §2"}, "Mus musculus [22]": {"tested_on": "Mus musculus", "experiment": "Biodistribution of radioactivity in normal mice (ICR) spleen after 24 hours of intravenous injection of [125I]-16(IMPY)", "type": "ADME, organism-based", "settings": "in vivo", "outline": "as §2"}, "Mus musculus [23]": {"tested_on": "Mus musculus", "experiment": "Biodistribution of radioactivity in normal mice (ICR) kidney after 24 hours of intravenous injection of [125I]-16(IMPY)", "type": "ADME, organism-based", "settings": "in vivo", "outline": "as §2"}, "Mus musculus [24]": {"tested_on": "Mus musculus", "experiment": "Biodistribution of radioactivity in normal mice blood after 2 minutes of intravenous injection of [125I]-16(IMPY)", "type": "ADME, organism-based", "settings": "in vivo", "outline": "as §1"}, "Mus musculus [25]": {"tested_on": "Mus musculus", "experiment": "Biodistribution of radioactivity in normal mice (ICR) brain after 24 hours of intravenous injection of [125I]-16(IMPY)", "type": "ADME, organism-based", "settings": "in vivo", "outline": "as §2"}, "Mus musculus [26]": {"tested_on": "Mus musculus", "experiment": "Biodistribution of radioactivity in normal mice (ICR) liver after 2 minutes of intravenous injection of [125I]-16(IMPY)", "type": "ADME, organism-based", "settings": "in vivo", "outline": "as §2"}, "Mus musculus [27]": {"tested_on": "Mus musculus", "experiment": "Biodistribution of radioactivity in normal mice (ICR) muscle after 24 hours of intravenous injection of [125I]-16(IMPY)", "type": "ADME, organism-based, Muscle tissue", "settings": "in vivo", "outline": "as §2"}}}
{"smiles": "CN(C)c1ccc(-c2cn3cc(I)ccc3n2)cc1", "values": [{"measurement": "Dose/organ", "setting": "Mus musculus [1]", "result": 1.4, "unit": "%"}, {"measurement": "Dose/organ", "setting": "Mus musculus [2]", "result": 0.14, "unit": "%"}, {"measurement": "Dose/organ", "setting": "Mus musculus [3]", "result": 0.22, "unit": "%"}, {"measurement": "Dose/organ", "setting": "Mus musculus [4]", "result": 0.06, "unit": "%"}, {"measurement": "Dose/organ", "setting": "Mus musculus [5]", "result": 5.72, "unit": "%"}, {"measurement": "Dose/organ", "setting": "Mus musculus [6]", "result": 0.04, "unit": "%"}, {"measurement": "Dose/organ", "setting": "Mus musculus [7]", "result": 1.82, "unit": "%"}, {"measurement": "Dose/organ", "setting": "Mus musculus [8]", "result": 0.21, "unit": "%"}, {"measurement": "Dose/organ", "setting": "Mus musculus [9]", "result": 0.05, "unit": "%"}, {"measurement": "Dose/organ", "setting": "Mus musculus [10]", "result": 2.9, "unit": "%"}, {"measurement": "Dose/organ", "setting": "Mus musculus [11]", "result": 0.31, "unit": "%"}, {"measurement": "Dose/organ", "setting": "Mus musculus [12]", "result": 1.17, "unit": "%"}, {"measurement": "Dose/organ", "setting": "Mus musculus [13]", "result": 4.28, "unit": "%"}, {"measurement": "Dose/organ", "setting": "Mus musculus [14]", "result": 0.16, "unit": "%"}, {"measurement": "Dose/organ", "setting": "Mus musculus [15]", "result": 4.69, "unit": "%"}, {"measurement": "Dose/organ", "setting": "Mus musculus [16]", "result": 0.08, "unit": "%"}, {"measurement": "Dose/organ", "setting": "Mus musculus [17]", "result": 0.12, "unit": "%"}, {"measurement": "Dose/organ", "setting": "Mus musculus [18]", "result": 2.88, "unit": "%"}, {"measurement": "Dose/organ", "setting": "Mus musculus [19]", "result": 5.88, "unit": "%"}, {"measurement": "Dose/organ", "setting": "Mus musculus [20]", "result": 0.4, "unit": "%"}, {"measurement": "Dose/organ", "setting": "Mus musculus [21]", "result": 0.09, "unit": "%"}, {"measurement": "Dose/organ", "setting": "Mus musculus [22]", "result": 0.01, "unit": "%"}, {"measurement": "Dose/organ", "setting": "Mus musculus [23]", "result": 0.05, "unit": "%"}, {"measurement": "Dose/organ", "setting": "Mus musculus [24]", "result": 6.41, "unit": "%"}, {"measurement": "Dose/organ", "setting": "Mus musculus [25]", "result": 0.02, "unit": "%"}, {"measurement": "Dose/organ", "setting": "Mus musculus [26]", "result": 20.9, "unit": "%"}, {"measurement": "Dose/organ", "setting": "Mus musculus [27]", "result": 0.27, "unit": "%"}]}
